# Assay results: PMC3016154 (Journal of biomolecular screening, 2010)
# How the values were obtained:
# EAAT2 protein expression = conditions: mice, intraperitoneal injection; cited from earlier work
# [1] = test system: EAAT2 protein expression (human EAAT2 transcripts with the 1091-nucleotides 5′ UTR); test: Cell-based ELISA for EAAT2 protein expression in PA-EAAT2 cells; conditions: retinoic acid 1.5 μg/mL, 384-well format, vs DMSO
# Summary of the method: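 PA-EAAT2 cells at 8000/well, grown 36 h in 2% FBS DMEM with geneticin, then switched to serum-free DMEM/geneticin and exposed 72 h (0.20% DMSO final). Fixed 2 h in 4% formaldehyde; peroxide quench, milk block; rabbit anti-EAAT2 1:2000 overnight at 4°C, HRP anti-rabbit 1:6000 for 2 h; chemiluminescence read at 40 min. % activation vs DMSO wells; EC50 from 12-point 3-fold series, […], quadruplicate.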
# EAAT2 = conditions: cited from earlier work
compound,measurement,setting,value
"CO/N=C(\C(=O)N[C@@H]1C(=O)N2C(C(=O)O)=C(CSc3nc(=O)c(=O)[nH]n3C)CS[C@H]12)c1csc(N)n1 [ceftriaxone, Ceftriaxone]",induction of EAAT2 protein expression or glutamate uptake activity,EAAT2 protein expression,only slightly induces
CC1=C(/C=C/C(C)=C/C=C/C(C)=C/C(=O)O)C(C)(C)CCC1 [retinoic acid],PA-EAAT2 cell signal increase,[1],2- to 3.5 fold
C[C@]12C[C@H](O)[C@H]3[C@@H](CCC4=CC(=O)CC[C@@]43C)[C@@H]1CC[C@@H]2C(=O)CO [corticosterone],translational activator of EAAT2,EAAT2,translational activator of EAAT2
